Assay results taken from ChEMBL document CHEMBL4145626, “Chemical Constituents of Apios americana Tubers and Their Inhibitory Activities on Nitric Oxide Production in Lipopolysaccharide-Stimulated RAW 264.7 Macrophages” (J Nat Prod, 2018).

Tested on: RAW264.7
Experiment: Inhibition of LPS-induced nitric oxide production in mouse RAW264.7 cells pretreated for 1 hr followed by LPS-stimulation and measured after 24 hrs by Griess assay
Type: functional, cell-based
In short: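 RAW 264.7 macrophages seeded at 0.9 × 10^5 cells/mL and grown 24 h; pretreated with compound 1 h, then stimulated with LPS (1 μg/mL) for 24 h. Accumulated nitrite in medium measured with Griess reagent as NO indicator. IC50 = concentration giving 50% decrease in NO production; means of three independent experiments. NIL (10 μM) as positive control; MTT viability assay run in parallel.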

Structure (SMILES)	IC50
COc1cc(O)cc2occ(-c3ccc(O)cc3)c(=O)c12	> 1000 nM
O=c1c2c(O)cc(O)cc2oc2oc3cc(O)ccc3c12	> 1000 nM
COc1cc(O[C@@H]2O[C@H](CO)[C@@H](O)[C@H](O)[C@H]2O)cc2occ(-c3ccc(O)cc3)c(=O)c12	> 1000 nM
O=c1c(-c2ccc(O[C@@H]3O[C@H](CO)[C@@H](O)[C@H](O)[C@H]3O)cc2O)coc2cc(O)cc(O)c12	> 1000 nM
COc1cc(-c2coc3cc(O)cc(OC)c3c2=O)ccc1O	> 1000 nM
COc1cc(O)cc2c1C(=O)[C@]1(O)c3ccc(O)cc3O[C@@H]1O2	380 nM
O=c1c(-c2ccc(O)cc2)coc2cc(O[C@@H]3O[C@H](CO[C@@H]4O[C@H](CO[C@@H]5O[C@H](CO)[C@@H](O)[C@H](O)[C@H]5O)[C@@H](O)[C@H](O)[C@H]4O)[C@@H](O)[C@H](O)[C@H]3O)cc(O)c12	> 1000 nM
COc1cc(-c2coc3cc(O[C@@H]4O[C@H](CO)[C@@H](O)[C@H](O)[C@H]4O)cc(OC)c3c2=O)ccc1O	> 1000 nM
COc1cc(O)cc2occ(-c3ccc(O)cc3O)c(=O)c12	600 nM
O=c1c(-c2ccc(O)cc2O)coc2cc(O[C@@H]3O[C@H](CO)[C@@H](O)[C@H](O)[C@H]3O)cc(O)c12	> 1000 nM
O=c1c(-c2ccc(O)cc2O)coc2cc(O)cc(O)c12	> 1000 nM
NC(=O)NC1NC(=O)NC1=O (stereo unspecified) [ALLANTOIN]	500 nM
O=c1c(-c2ccc(O)cc2)coc2cc(O)cc(O)c12 [GENISTEIN]	> 1000 nM
O=c1c(-c2ccc(O)cc2)coc2cc(O[C@@H]3O[C@H](CO)[C@@H](O)[C@H](O)[C@H]3O)cc(O)c12 [GENISTIN]	> 1000 nM
CC(=N)NCCCC[C@H](N)C(=O)O [L-NIL]	1550 nM

Continued, values first:

IC50	Structure (SMILES)
420 nM	COc1cc(O[C@@H]2O[C@H](CO)[C@@H](O)[C@H](O)[C@H]2O)cc2occ(-c3ccc(O[C@@H]4O[C@H](CO)[C@@H](O)[C@H](O)[C@H]4O)cc3O)c(=O)c12
600 nM	O=c1c(-c2ccc(O)cc2O)coc2cc(O[C@@H]3O[C@H](CO[C@@H]4O[C@H](CO)[C@@H](O)[C@H](O)[C@H]4O)[C@@H](O)[C@H](O)[C@H]3O)cc(O)c12
> 1000 nM	O=c1c(-c2ccc(O)cc2)coc2cc(O[C@@H]3O[C@H](CO[C@@H]4O[C@H](CO)[C@@H](O)[C@H](O)[C@H]4O)[C@@H](O)[C@H](O)[C@H]3O)cc(O)c12
710 nM	O=c1c(-c2ccc(O[C@@H]3O[C@H](CO)[C@@H](O)[C@H](O)[C@H]3O)cc2O)coc2cc(O[C@@H]3O[C@H](CO)[C@@H](O)[C@H](O)[C@H]3O)cc(O)c12
470 nM	COc1cc(O)cc2occ(-c3ccc(O[C@@H]4O[C@H](CO)[C@@H](O)[C@H](O)[C@H]4O)cc3O)c(=O)c12
> 1000 nM	COc1cc(O[C@@H]2O[C@H](CO)[C@@H](O)[C@H](O)[C@H]2O)cc2occ(-c3ccc(O)cc3O)c(=O)c12
